Bioassay records deposited in PubChem BioAssay by several laboratories.
ROMK mod = human ROMK K+ channel modulation, primary screen; P48048; 130,000 tested, 2% active; Tet-inducible ROMK, thallium flux fluorescence; actives lie on both sides; B-score at 10 µM;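 active means signal ratio slope over the read window, or its plate-corrected B-score, at least 3 SD from the plate mean, either direction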;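 further: B-score of the F/F0 ratio slope over 7 to 12 s after thallium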
NCF1 inh = p47phox (human) inhibition; P14598; p47phox/p22phox peptide binding, fluorescence polarization, 2 h; inhibition, % at 24.7 µM; 220,000 tested, 0.53% active;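 active means inhibition above about 30%, limit read from the data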
KCC2 mod = KCC2 (human) Cl- transport modulation; Q9H2X9; KCC2 cells, thallium flux FluoZin-2 fluorescence; B-score of Tl+ flux slope (higher = more flux/activation; lower = inhibition) at 10 µM; 190,000 tested, 2.2% active;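 active means thallium flux slope and its plate-corrected score both differing from the plate sample mean at a set confidence after two filtering rounds, in either direction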;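 further: slope of fluorescence scaled to starting intensity during 10 to 20 s after thallium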
Target sequence (Q9H2X9 whole entry, looked up): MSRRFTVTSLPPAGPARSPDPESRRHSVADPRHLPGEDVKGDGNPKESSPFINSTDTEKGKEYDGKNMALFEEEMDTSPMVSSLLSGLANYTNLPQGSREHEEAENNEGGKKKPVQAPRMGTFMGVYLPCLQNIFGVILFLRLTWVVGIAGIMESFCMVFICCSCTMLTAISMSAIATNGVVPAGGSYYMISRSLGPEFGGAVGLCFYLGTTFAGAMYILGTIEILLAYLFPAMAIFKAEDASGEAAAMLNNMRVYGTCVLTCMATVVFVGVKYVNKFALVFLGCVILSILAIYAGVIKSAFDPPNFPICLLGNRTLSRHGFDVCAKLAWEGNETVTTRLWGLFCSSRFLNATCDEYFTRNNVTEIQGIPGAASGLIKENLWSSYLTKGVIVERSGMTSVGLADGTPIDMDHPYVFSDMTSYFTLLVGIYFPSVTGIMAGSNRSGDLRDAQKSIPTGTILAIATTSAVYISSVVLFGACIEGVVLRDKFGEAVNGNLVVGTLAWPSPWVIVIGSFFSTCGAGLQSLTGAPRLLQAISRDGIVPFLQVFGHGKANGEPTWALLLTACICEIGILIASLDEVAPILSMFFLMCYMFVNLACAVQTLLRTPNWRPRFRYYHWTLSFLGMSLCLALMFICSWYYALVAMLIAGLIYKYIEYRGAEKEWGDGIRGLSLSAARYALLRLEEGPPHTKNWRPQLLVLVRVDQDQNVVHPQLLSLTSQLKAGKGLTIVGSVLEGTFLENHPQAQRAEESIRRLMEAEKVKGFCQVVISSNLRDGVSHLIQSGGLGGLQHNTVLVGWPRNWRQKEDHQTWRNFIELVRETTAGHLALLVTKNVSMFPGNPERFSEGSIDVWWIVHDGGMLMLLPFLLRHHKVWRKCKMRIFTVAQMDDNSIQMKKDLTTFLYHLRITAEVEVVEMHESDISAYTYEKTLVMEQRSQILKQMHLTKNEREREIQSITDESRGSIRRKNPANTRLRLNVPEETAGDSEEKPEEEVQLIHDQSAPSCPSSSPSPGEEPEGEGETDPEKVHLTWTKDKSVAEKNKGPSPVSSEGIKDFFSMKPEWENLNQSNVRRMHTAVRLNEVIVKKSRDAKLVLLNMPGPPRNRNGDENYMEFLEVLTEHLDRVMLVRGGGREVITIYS
WT yeast gro inh = growth inhibition of WT yeast, mitochondrial fusion screen; mitochondrial fusion phenotypic screen, WT strain; inhibition, % at 10 µM; 190,000 tested, 2.1% active; AID 1362; in the data active means inhibition above about 58%; tested in S. cerevisiae
14-3-3 Bad PPI = disrupts binding of bovine 14-3-3 zeta to phospho-Bad peptide. TR-FRET 14-3-3zeta/Dy647-pBad peptide displacement, 1 h. inhibition, % at 21.7 µM. 220,000 tested, 0.71% active. P63103;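 active means inhibition above about 70%, limit read from the data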
RBBP9 inhibitor = blocks human serine hydrolase RBBP9. O75884. recombinant RBBP9, FP-Rh probe fluorescence polarization. inhibition, % at 7.94 µM. 220,000 tested, 0.2% active. AID 1515;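 active means inhibition above the campaign mean of all tested compounds plus 3 SD, cut at about 14% in these data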
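System: RBBP9 protein | Quantity: 2.5 µM RBBP9 dispensing solution, before mixing | Reagent: FP-Rh probe, 375 nM dispensing solution | Timing: Enzyme-compound preincubation 30 min, then probe labeling 45 min, 25 °C | Measured by: Fluorescence polarization | Read-out: % inhibition | Replication: One well per compound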
KCC2 secondary = confirmation of human KCC2 transport modulators; shares compounds with KCC2 mod; HEK293-KCC2, thallium flux, FluoZin2 fluorescence; active compounds read high; normalised thallium flux (F/F0 slope) at 10 µM; 3,700 tested, 15% active; AID 1713;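 active means thallium flux slope above the same plate's solvent-only control mean plus 3 SD; inconclusive means the two replicate wells disagree; inactive means no significant difference from solvent-only control wells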
KCC2 bumet counter = thallium flux persisting under bumetanide in KCC2 cells, counter-screen secondary assay; 3,700 tested, 49% active; AID 1714; shares compounds with KCC2 mod; HEK293-KCC2 + bumetanide/ouabain, thallium flux FluoZin2; active compounds read high; normalized thallium flux at 10 µM;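 active means thallium entry rate above the same plate's blocked-transporter control wells by more than 3 SD; inconclusive means the two repeat wells disagree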;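 further: raw slope of fluorescence over initial fluorescence between 10 and 20 s after thallium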
KCC2 secondary2 = confirmation of human KCC2 transport modulators; shares compounds with KCC2 mod; HEK293-KCC2, thallium flux FluoZin2 fluorescence; actives lie on both sides; F/F0 rise rate, 10–20 s post-thallium; normalized thallium flux at 10 µM; 3,700 tested, 23% active;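 active means thallium flux slope more than 3 SD above or below the plate's solvent-only control mean, mostly below; inconclusive means the two repeat wells disagreed; inactive means no significant shift from solvent-only controls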
HEK counter1 = parental HEK flux effect, counter-screen. AID 1716. shares compounds with KCC2 mod. 3,700 tested, 46% active. thallium flux rate (normalised fluorescence) at 10 µM. HEK293 parental cells, thallium flux FluoZin2, ouabain; baseline-ratio fluorescence slope, 10–20 s after thallium;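 active means thallium flux rate significantly above the same plate's solvent-only control wells, beyond their mean plus 3 SD; inconclusive means the two replicate wells gave conflicting results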
KCC2 retest ouab = modulates human KCC2 on retest with ouabain; shares compounds with KCC2 mod; raw Tl+ flux slope (below DMSO = inhibition, above = activation) at 10 µM; HEK293-KCC2, thallium flux FluoZin2 fluorescence; bidirectional: low = inhibitor, high = activator; 3,700 tested, 48% active;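 active means thallium flux slope beyond 3 SD from same-plate DMSO control mean in most replicates, usually higher, sometimes lower; inconclusive means repeat tests gave conflicting results; inactive means no significant difference from controls in most replicates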;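 further: slope of initial-normalized fluorescence between seconds 10 and 20 after thallium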
HEK counter2 = acts in parental HEK cells, second KCC2 counter-screen; shares compounds with KCC2 mod; HEK293 parental, thallium flux FluoZin-2 fluorescence slope; thallium flux slope at 10 µM; 3,700 tested, 33% active;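 active means thallium flux slope above the same plate's solvent-control mean plus 3 SD in both duplicate wells; inconclusive means duplicate wells that disagreed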;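 further: run without ouabain in cells lacking the KCC2 cotransporter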
Each line names hits and unclear results; the compound was inactive in the other large screens (follow-up assays come after a bar, where shown). This is a sample that favours compounds with a hit; in the whole collection about 5.8% have one here.

O=C(N/N=C/C(Br)=C/c1ccccc1)c1cccs1	none
Cc1ccc(/C=N/Nc2nc(N3CCCCC3)nc(N3CCCCC3)n2)o1	none
O=C(CCN1C(=O)c2ccccc2S1(=O)=O)Nc1nc2c(s1)CCCC2	KCC2 mod -3.8 (no result: ROMK mod) | KCC2 secondary inactive | KCC2 bumet counter inactive | KCC2 secondary2 inactive | HEK counter1 inactive | KCC2 retest ouab 0.015 | HEK counter2 inactive
O=C1NC(=S)SC1=C1CCCC1	KCC2 mod 18 (no result: ROMK mod) | KCC2 secondary inactive | KCC2 bumet counter 0.028 | KCC2 secondary2 0.042 | HEK counter1 0.029 | KCC2 retest ouab 0.037 | HEK counter2 0.032
C=CCn1c(O)c(N=Nc2ccccc2C)c2ccccc21	none (no result: ROMK mod)
CCOC(=O)c1c(C)[nH]c(C)c1C(=O)COC(=O)c1cc2ccccc2cc1OC	none (no result: ROMK mod)
CN(C)c1ccc(C(=O)Nc2nnc(-c3ccc(Cl)cc3)o2)cc1	KCC2 mod 20 (no result: ROMK mod) | KCC2 secondary inactive | KCC2 bumet counter 0.06 | KCC2 secondary2 0.046 | HEK counter1 0.054 | KCC2 retest ouab 0.051 | HEK counter2 0.026
COC(=O)c1ccc(/C(O)=C(\C#N)c2nc3ccccc3s2)cc1	KCC2 mod -6.8 (no result: ROMK mod) | KCC2 secondary inactive | KCC2 bumet counter inactive | KCC2 secondary2 inactive | HEK counter1 inactive | KCC2 retest ouab 0.013 | HEK counter2 inactive
COC(=O)c1ccc(-n2c(C)ccc2-c2ccccc2)cc1	none (no result: ROMK mod, KCC2 mod)
CC1Cc2cc(/C(O)=C3/C(=O)C(=O)N(CCCn4ccnc4)C3c3cccnc3)ccc2O1 (stereo not drawn)	none (no result: ROMK mod, KCC2 mod)
S=c1[nH]c(-c2ccccc2)cn1/N=C/c1ccc(Br)cc1	KCC2 mod 54 | KCC2 secondary 0.011 | KCC2 bumet counter 0.04 | KCC2 secondary2 inactive | HEK counter1 0.017 | KCC2 retest ouab 0.048 | HEK counter2 0.011
CCOC(=O)c1ccc(NC(=S)NC(=O)c2nn(CC)cc2Br)cc1	KCC2 mod 5.96 | KCC2 secondary inactive | KCC2 bumet counter 0.00974 | KCC2 secondary2 inactive | HEK counter1 0.00916 | KCC2 retest ouab inactive | HEK counter2 0.0118
O=C(N/N=C1\CCCc2ccccc21)c1cccc(Br)c1	KCC2 mod 5.9 | KCC2 secondary inconclusive | KCC2 bumet counter 0.022 | KCC2 secondary2 inactive | HEK counter1 0.011 | KCC2 retest ouab inconclusive | HEK counter2 inconclusive
O=C(CSc1ccc(-c2ccccc2)nn1)c1ccccc1	KCC2 mod -4.08 (no result: ROMK mod) | KCC2 secondary inactive | KCC2 bumet counter inconclusive | KCC2 secondary2 0.0215 | HEK counter1 inactive | KCC2 retest ouab inconclusive | HEK counter2 inactive
Cc1ccc(OC/C(O)=C(\C#N)c2nc3ccccc3s2)cc1	KCC2 mod -4.3 | KCC2 secondary inactive | KCC2 bumet counter 0.0068 | KCC2 secondary2 0.022 | HEK counter1 inconclusive | KCC2 retest ouab 0.012 | HEK counter2 inactive
Cc1cc(S(=O)(=O)N(C)CCc2ccccc2)ccc1-n1cnnn1	KCC2 mod -4.6 (no result: ROMK mod) | KCC2 secondary inactive | KCC2 bumet counter inactive | KCC2 secondary2 0.024 | HEK counter1 inactive | KCC2 retest ouab 0.016 | HEK counter2 inactive
O=C(NCCc1c[nH]c2ccccc12)c1cc(S(=O)(=O)N2CCCCC2)ccc1N1CCOCC1	none (no result: KCC2 mod) | KCC2 secondary inactive | KCC2 bumet counter inactive | KCC2 secondary2 inconclusive | HEK counter1 inactive | KCC2 retest ouab 0.015 | HEK counter2 inactive
CCOC(=O)Cn1nc(C)n(-c2ccccc2)c1=O	none (no result: ROMK mod)
c1coc(CSc2ncnc3c2oc2ccccc23)c1	none (no result: ROMK mod, WT yeast gro inh)
Nc1ncn(C23CC4CC(CC(C4)C2)C3)n1	none
O=C(NCc1ccco1)c1nc2c(nnn2Cc2cccc(Cl)c2)c(=O)[nH]1	KCC2 mod -4.7 (no result: ROMK mod) | KCC2 secondary inactive | KCC2 bumet counter 0.0058 | KCC2 secondary2 inconclusive | HEK counter1 0.0063 | KCC2 retest ouab 0.014 | HEK counter2 inactive
Cn1nnc(NCc2cc(Br)ccc2OCc2ccccc2F)n1	KCC2 mod -4.1 | KCC2 secondary inactive | KCC2 bumet counter 0.0031 | KCC2 secondary2 0.024 | HEK counter1 0.006 | KCC2 retest ouab 0.013 | HEK counter2 inactive
O=C1NC(=S)N(c2cccc(Cl)c2)C12CCCCC2	KCC2 mod 4.6 | KCC2 secondary inactive | KCC2 bumet counter 0.011 | KCC2 secondary2 inactive | HEK counter1 0.013 | KCC2 retest ouab inactive | HEK counter2 0.012
C=CCN1CCN(C(CCC)c2nnnn2Cc2ccco2)CC1 (stereo not drawn)	none
O=C(O)c1ccc(NC2=C(Cl)C(=O)c3ccccc3C2=O)cc1	KCC2 mod -6.5 (no result: WT yeast gro inh) | KCC2 secondary inactive | KCC2 bumet counter 0.0094 | KCC2 secondary2 inactive | HEK counter1 inactive | KCC2 retest ouab 0.017 | HEK counter2 inactive
OC[C@@H](O)C1OC2NC(=S)OC2C1O (stereo partly drawn)	none (no result: ROMK mod, KCC2 mod)
CCOc1cc(C=O)cc(Br)c1OCC(=O)NCCc1ccccc1	none
Oc1ccc(COCc2ccccc2)c2cccnc12	KCC2 mod 3.3 | KCC2 secondary inactive | KCC2 bumet counter 0.028 | KCC2 secondary2 inactive | HEK counter1 0.013 | KCC2 retest ouab inconclusive | HEK counter2 inactive
